Results taken from ChEMBL document CHEMBL1127431, “Cholinergic agents structurally related to furtrethonium. 2. Synthesis and antimuscarinic activity of a series of N-[5-[(1'-substituted-acetoxy) methyl]-2-furfuryl]dialkylamines” (J Med Chem, 1994).

What was measured:
[1] = molecular target: Muscarinic acetylcholine receptor M3 (Rattus norvegicus) (UniProt P08483); assay: In vitro antimuscarinic activity against the M3 muscarinic receptor subtype in rat bladder
Outline: (§1)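 Rat urinary detrusor strips (extratrigonal, 1 cm × 2 mm), fasted overnight, isotonic recording at 1 g resting tension; 30–45 min equilibration. Cumulative furtrethonium curves in 0.5 log-unit increments, repeated until two matched, then final curve after ≥30 min with test compound. E50 by four-parameter logistic fit; pKb = log(DR−1) − log[B], mean ± SE.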

[2] = molecular target: Muscarinic acetylcholine receptor M3 (Rattus norvegicus) (UniProt P08483); assay: In vitro antimuscarinic activity against the M3 muscarinic receptor subtype in rat ileum; type: tissue-based
Outline: as §1, with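 “Rat longitudinal ileum segments (~2 cm),” for “Rat urinary detrusor strips (extratrigonal, 1 cm × 2 mm),”, “at 0.5” for “at 1”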

[3] = molecular target: T1, Muscarinic acetylcholine receptor M2 (Homo sapiens) (UniProt P08172); assay: In vitro antimuscarinic activity against the M2 muscarinic receptor subtype in guinea pig atria; conditions: Cavia porcellus; target entry is the homologue from another species
T1 sequence (whole entry): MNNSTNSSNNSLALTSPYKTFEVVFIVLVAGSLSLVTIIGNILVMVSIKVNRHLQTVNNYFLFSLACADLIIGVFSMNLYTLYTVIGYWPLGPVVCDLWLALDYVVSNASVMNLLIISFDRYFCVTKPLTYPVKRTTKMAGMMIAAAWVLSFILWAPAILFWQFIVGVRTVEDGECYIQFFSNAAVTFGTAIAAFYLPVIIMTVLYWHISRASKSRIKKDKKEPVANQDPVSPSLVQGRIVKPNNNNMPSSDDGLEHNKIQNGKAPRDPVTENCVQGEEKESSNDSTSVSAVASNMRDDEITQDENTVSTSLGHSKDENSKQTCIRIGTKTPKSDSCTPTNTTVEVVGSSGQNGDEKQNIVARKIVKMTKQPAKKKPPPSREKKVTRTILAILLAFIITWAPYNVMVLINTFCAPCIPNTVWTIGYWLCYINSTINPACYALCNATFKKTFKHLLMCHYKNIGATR
Outline: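 Guinea pig atria (both), fasted overnight, resting tension 1 g, force recorded; 30–45 min equilibration. Cumulative carbachol curves in 0.25 log-unit increments, repeated until two matched, then final curve after ≥30 min with test compound. E50 from four-parameter logistic fit; pKb = log(DR−1) − log[B], mean ± SE.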

Sequence of Muscarinic acetylcholine receptor M3 (Rattus norvegicus) (P08483 whole entry, looked up): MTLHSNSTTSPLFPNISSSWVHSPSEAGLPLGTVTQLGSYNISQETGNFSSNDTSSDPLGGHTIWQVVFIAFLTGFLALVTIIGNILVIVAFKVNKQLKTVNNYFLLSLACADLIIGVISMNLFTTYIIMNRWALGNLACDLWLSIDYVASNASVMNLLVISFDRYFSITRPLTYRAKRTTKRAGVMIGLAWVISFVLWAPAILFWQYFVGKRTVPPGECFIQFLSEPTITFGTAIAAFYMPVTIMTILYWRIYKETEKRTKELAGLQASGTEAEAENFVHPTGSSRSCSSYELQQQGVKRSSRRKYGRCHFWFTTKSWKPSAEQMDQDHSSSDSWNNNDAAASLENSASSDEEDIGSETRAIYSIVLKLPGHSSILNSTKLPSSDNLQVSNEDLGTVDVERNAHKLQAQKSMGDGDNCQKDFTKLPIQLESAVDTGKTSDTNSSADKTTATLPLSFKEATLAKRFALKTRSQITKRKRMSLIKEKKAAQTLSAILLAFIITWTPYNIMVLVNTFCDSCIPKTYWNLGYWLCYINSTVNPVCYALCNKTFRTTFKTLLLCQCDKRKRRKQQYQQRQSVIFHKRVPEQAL

SMILES | pKb [1] | pKb [2] | pKb [3]
O=C(OCc1ccc(CN2CCOCC2)o1)C(c1ccccc1)C1CCCCC1 (stereo not given) | 5.7 | 5.5 | < 5
CC(C)N(C)Cc1ccc(COC(=O)C(c2ccccc2)C2CCCCC2)o1 (stereo not given) | 6.7 | 7 | 5
CN(Cc1ccc(COC(=O)C(c2ccccc2)C2CCCCC2)o1)C1CCCCC1 (stereo not given) | < 5 | 6.5 | < 4.5
CN(C)Cc1ccc(COC(=O)C(c2ccccc2)C2CCCCC2)o1 (stereo not given) | 7.2 | 7.3 | 5.9
CN(C)Cc1ccc(COC(=O)C2c3ccccc3-c3ccccc32)o1 | 5.6 | 5.8 | 4.8
O=C(OCc1ccc(CN2CCCCC2)o1)C(c1ccccc1)C1CCCCC1 (stereo not given) | 5.3 | 6.3 | < 5
CN(C)Cc1ccc(COC(=O)C(c2ccccc2)c2ccccc2)o1 | 6.5 | 6.5 | 5.9
O=C(OCc1ccc(CN2CCCCC2)o1)C(c1ccccc1)c1ccccc1 | 6.2 | 6 | < 5
CCCCCN(C)Cc1ccc(COC(=O)C(c2ccccc2)C2CCCCC2)o1 (stereo not given) | < 5 | 6.9 | < 5
O=C(OCc1ccc(CN2CCC(O)CC2)o1)C(c1ccccc1)C1CCCCC1 (stereo not given) | 6 | 6.5 | < 5
CN(Cc1ccccc1)Cc1ccc(COC(=O)C(c2ccccc2)C2CCCCC2)o1 (stereo not given) | < 5 | < 5 | < 5
CN(C)Cc1ccc(COC(=O)C2c3ccccc3Oc3ccccc32)o1 | 6.6 | 7.1 | 6.5
CCCN(C)Cc1ccc(COC(=O)C(c2ccccc2)C2CCCCC2)o1 (stereo not given) | 6 | 6.8 | < 5
CCN(CC)Cc1ccc(COC(=O)C(c2ccccc2)C2CCCCC2)o1 (stereo not given) | 6 | 6.7 | < 5
CN(C)Cc1ccc(COC(=O)C(O)(C2CCCCC2)C2CCCCC2)o1 | 7.2 | 7.1 | < 5
